{"data": "Results from different studies", "target": "Mitogen-activated protein kinase kinase kinase kinase 4 (MAP4K4, Homo sapiens, UniProt O95819)"}
{"Structure (SMILES)": "Cc1nccc(COC(=O)N2C[C@@H]3[C@@H](CNC(=O)c4ccc5[nH]nnc5c4)[C@@H]3C2)n1", "assay": "cell-free assay, competition with immobilised ligand", "conditions": "1 µM", "remaining binding": "99%"}
{"Structure (SMILES)": "N[C@@H]1CCN(c2nccc(-c3cnn4ncccc34)n2)C1", "assay": "binding", "conditions": "1 µM", "remaining binding": "100%"}
{"Structure (SMILES)": "Nc1ncc2c(n1)-c1c([nH]c3ccc(C#CC4CC4)cc13)CCCC2", "assay": "binding, competition with immobilised ligand", "conditions": "1 µM", "remaining binding": "90%"}
{"Structure (SMILES)": "O=C(NCC1CCOCC1)c1n[nH]cc1NC(=O)c1c(F)cccc1F", "assay": "binding, competition with immobilised ligand", "conditions": "1 µM", "remaining binding": "91%"}
{"Structure (SMILES)": "c1cncc(-c2cccc(Nc3nccc(NC4CCCCC4)n3)c2)c1", "assay": "binding, competition with immobilised ligand", "conditions": "10 µM", "remaining binding": "26%"}
{"Structure (SMILES)": "CN(CCCC(F)(F)F)c1nccc(-c2cnn3ncccc23)n1", "assay": "binding", "conditions": "1 µM", "remaining binding": "100%"}
{"Structure (SMILES)": "FC(F)(F)c1ccc2c(c1)nc(-c1cccnc1)n2C1CC1", "assay": "cell-free assay, competition with immobilised ligand", "conditions": "1 µM", "remaining binding": "100%"}
{"Structure (SMILES)": "CN(c1nccc(-c2cnn3ncccc23)n1)C1CC1", "assay": "binding", "conditions": "1 µM", "remaining binding": "13%"}
{"Structure (SMILES)": "CS(=O)(=O)NCC[C@H](NC(=O)c1cncc2c1cnn2-c1ccc(F)cc1)c1ccnc(S(C)(=O)=O)c1", "assay": "cell-free assay, competition with immobilised ligand", "conditions": "1 µM", "remaining binding": "86%"}
{"Structure (SMILES)": "C[C@@H](c1ccc(-n2cnc3c(N)ncnc32)cc1)N1CCc2nn(C)c(Cc3ccccc3)c2C1=O", "assay": "binding, competition with immobilised ligand", "conditions": "0.1 µM", "remaining binding": "97%"}
{"Structure (SMILES)": "Cc1cnc(Nc2ccc(C(=O)N3CCC(N4CCCC4)CC3)cc2)nc1-c1cc2ccccc2s1", "assay": "binding, competition with immobilised ligand", "conditions": "1 µM", "remaining binding": "67%"}
{"Structure (SMILES)": "Cc1cnn2ncc(-c3ccnc(N(C)C)n3)c2c1", "assay": "binding", "conditions": "1 µM", "remaining binding": "100%"}
{"Structure (SMILES)": "COc1cnc(Nc2cccc(S(N)(=O)=O)c2)nc1N1CCN(c2ccccc2)CC1", "assay": "binding, competition with immobilised ligand", "conditions": "1 µM", "remaining binding": "87%"}
{"Structure (SMILES)": "C[C@H]1CCN(c2nccc(-c3cnn4ncccc34)n2)C1", "assay": "binding", "conditions": "1 µM", "remaining binding": "98%"}
{"Structure (SMILES)": "O=C(NCCCC1CCCCC1)c1ccc(CNC(=O)c2cnn(-c3ccccc3)c2C(F)(F)F)cc1", "assay": "cell-free assay, competition with immobilised ligand", "conditions": "0.1 µM", "remaining binding": "81%"}
{"Structure (SMILES)": "O=C(c1ccc(Nc2nccc(-c3cc4ccccc4s3)n2)cc1)N1CCC(N2CCCC2)CC1", "assay": "binding, competition with immobilised ligand", "conditions": "1 µM", "remaining binding": "40%"}
{"Structure (SMILES)": "CC(=O)N1CCC(c2ccc(C(=O)NC(=N)N)cc2C(F)(F)F)CC1", "assay": "cell-free assay, competition with immobilised ligand", "conditions": "1 µM", "remaining binding": "100%"}
{"Structure (SMILES)": "O=C(NCCCN1CCOCC1)c1ccc(Nc2nccc(-c3cc4ccccc4s3)n2)cc1", "assay": "binding, competition with immobilised ligand", "conditions": "1 µM", "remaining binding": "100%"}
{"Structure (SMILES)": "c1cnn2ncc(-c3ccnc(N4CCC45COC5)n3)c2c1", "assay": "binding", "conditions": "1 µM", "remaining binding": "77%"}
{"Structure (SMILES)": "Cc1c(C(=O)O)cc(-c2ccc(C3CCNCC3)cc2)c2ccc(-c3ccc(C(F)(F)F)cc3)cc12", "assay": "binding, competition with immobilised ligand", "conditions": "1 µM", "remaining binding": "76%"}
{"Structure (SMILES)": "COc1cnc(Nc2cccc(S(N)(=O)=O)c2)nc1N1CCN(c2ccccc2)C(=O)C1", "assay": "binding, competition with immobilised ligand", "conditions": "1 µM", "remaining binding": "100%"}
